Laboratory results reported in ChEMBL document CHEMBL1156500, “Characterization of the metabolic activation of hepatitis C virus nucleoside inhibitor beta-D-2'-Deoxy-2'-fluoro-2'-C-methylcytidine (PSI-6130) and identification of a novel active 5'-triphosphate species” (J Biol Chem, 2007).

Assays:
Hepatocyte [1] = experiment: Drug uptake in human hepatocyte at 2 uM after 48 hrs assessed as 4-amino-1-((2R,3R,4R,5R)-3-fluoro-4-hydroxy-5-(hydroxymethyl)-3-methyl-tetrahydrofuran-2-yl)pyrimitrin-2(1H)-one tri phosphate level per 10^6 cells; assay type: ADME, cell-based; details: hepatocytes
Procedure, shortened: (§1)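 Primary human hepatocytes from 4 donors were plated at 1.5 million cells/well on collagen and recovered for ≥18 h. They were dosed with 3H-labelled drug at 2 μM (10 μCi/ml) for 1–72 h, in duplicate, at 37°C. Cold 60% methanol extracts were run on SAX ion-exchange HPLC with radiometric detection and compared with reference standards. Results are pmol/10^6 cells, mean ± S.D.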

Hepatocyte [2] = experiment: Drug uptake in human hepatocyte at 10 uM after 24 hrs assessed as 1-((2R,3R,4R,5R)-3-fluoro-4-hydroxy-5-(hydroxymethyl)-3-methyl-tetrahydrofuran-2-yl)pyrimidine-2,4(1H,3H)-dione di phosphate level per 10^6 cells; assay type: ADME, cell-based; details: hepatocytes
Procedure, shortened: (§2)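 Primary human hepatocytes from 3 donors were plated on collagen and recovered for ≥18 h. They were exposed for 24 h, in duplicate, to 0–250 μM drug: 3H-labelled material diluted with unlabelled compound. Total intracellular radioactivity and individual phosphates were measured in methanol extracts by SAX HPLC with radiometric detection. Results are pmol/10^6 cells, mean ± S.D.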

Hepatocyte [3] = experiment: Drug uptake in human hepatocyte at 2 uM after 24 hrs assessed as 1-((2R,3R,4R,5R)-3-fluoro-4-hydroxy-5-(hydroxymethyl)-3-methyl-tetrahydrofuran-2-yl)[…] tri phosphate level per 10^6 cells; assay type: ADME, cell-based; details: hepatocytes; procedure, shortened: as §1
Hepatocyte [4] = experiment: Drug uptake in human hepatocyte at 10 uM after 24 hrs assessed per 10^6 cells; assay type: ADME, cell-based; details: hepatocytes; procedure, shortened: as §2
Hepatocyte [5] = experiment: Drug uptake in human hepatocyte at 25 uM after 24 hrs assessed as 1-((2R,3R,4R,5R)-3-fluoro-4-hydroxy-5-(hydroxymethyl)-3-methyl-tetrahydrofuran-2-yl)pyrimidine-2,4(1H,3H)-dione di phosphate level per 10^6 cells; assay type: ADME, cell-based; details: hepatocytes; procedure, shortened: as §2
Hepatocyte [6] = experiment: Drug uptake in human hepatocyte at 50 uM after 24 hrs assessed as 4-amino-1-((2R,3R,4R,5R)-3-fluoro-4-hydroxy-5-(hydroxymethyl)-3-methyl-tetrahydrofuran-2-yl)pyrimidin-2(1H)-one tri phosphate level per 10^6 cells; assay type: ADME, cell-based; details: hepatocytes; procedure, shortened: as §2
Hepatitis C virus = experiment: Antiviral activity against HCV 1b Con1 in 2209-23 cells after 72 hrs by luciferase based replicon assay; assay type: functional, organism-based, Hepacivirus hominis; details: genotype 1b Con 1, 2209-23, 72 h
Procedure, shortened: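 Huh7-derived 2209-23 cells carrying a bicistronic genotype 1b Con1 subgenomic HCV replicon with a Renilla luciferase reporter of RNA replication. Cells were exposed to compound for 72 h, and dose-dependent reduction of luciferase activity was measured to give IC50.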

Hepatocyte [7] = experiment: Drug uptake in human hepatocyte at 2 uM after 24 hrs assessed as 4-amino-1-((2R,3R,4R,5R)-3-fluoro-4-hydroxy-5-(hydroxymethyl)-3-methyl-tetrahydrofuran-2-yl)pyrimidin-2(1H)-one tri phosphate level per 10^6 cells; assay type: ADME, cell-based; details: hepatocytes; procedure, shortened: as §2
Hepatocyte [8] = experiment: Drug uptake in human hepatocyte at 2 uM after 24 hrs assessed per 10^6 cells; assay type: ADME, cell-based; details: hepatocytes
Hepatocyte [9] = experiment: Drug uptake in human hepatocyte at 2 uM after 48 hrs assessed per 10^6 cells; assay type: ADME, cell-based; details: hepatocytes; procedure, shortened: as §1
Hepatocyte [10] = experiment: Drug uptake in human hepatocyte at 2 uM after 24 hrs assessed as 4-amino-1-((2R,3R,4R,5R)-3-fluoro-4-hydroxy-5-(hydroxymethyl)-3-methyl-tetrahydrofuran-2-yl)pyrimidin-2(1H)-one di phosphate level per 10^6 cells; assay type: ADME, cell-based; details: hepatocytes; procedure, shortened: as §2
Hepatocyte [11] = experiment: Drug uptake in human hepatocyte at 10 uM after 24 hrs assessed as 4-amino-1-((2R,3R,4R,5R)-3-fluoro-4-hydroxy-5-(hydroxymethyl)-3-methyl-tetrahydrofuran-2-yl)pyrimidin-2(1H)-one di phosphate level per 10^6 cells; assay type: ADME, cell-based; details: hepatocytes; procedure, shortened: as §2
Hepatocyte [12] = experiment: Drug uptake in human hepatocyte at 100 uM after 24 hrs assessed per 10^6 cells; assay type: ADME, cell-based; details: hepatocytes; procedure, shortened: as §2
Hepatocyte [13] = experiment: Drug uptake in human hepatocyte at 100 uM after 24 hrs assessed as 1-((2R,3R,4R,5R)-3-fluoro-4-hydroxy-5-(hydroxymethyl)-3-methyl-tetrahydrofuran-2-yl)pyrimidine-2,4(1H,3H)-dione tri phosphate level per 10^6 cells; assay type: ADME, cell-based; details: hepatocytes; procedure, shortened: as §2
Hepatocyte [14] = experiment: Drug uptake in human hepatocyte at 2 uM after 24 hrs assessed as 1-((2R,3R,4R,5R)-3-fluoro-4-hydroxy-5-(hydroxymethyl)-3-methyl-tetrahydrofuran-2-yl)pyrimidine-2,4(1H,3H)-dione di phosphate level per 10^6 cells; assay type: ADME, cell-based; details: hepatocytes; procedure, shortened: as §2
Hepatocyte [15] = experiment: Drug uptake in human hepatocyte at 50 uM after 24 hrs assessed as 4-amino-1-((2R,3R,4R,5R)-3-fluoro-4-hydroxy-5-(hydroxymethyl)-3-methyl-tetrahydrofuran-2-yl)pyrimidin-2(1H)-one di phosphate level per 10^6 cells; assay type: ADME, cell-based; details: hepatocytes; procedure, shortened: as §2
Hepatocyte [16] = experiment: Drug uptake in human hepatocyte at 2 uM after 16 hrs assessed as 4-amino-1-((2R,3R,4R,5R)-3-fluoro-4-hydroxy-5-(hydroxymethyl)-3-methyl-tetrahydrofuran-2-yl)[…]-2(1H)-one tri phosphate level per 10^6 cells; assay type: ADME, cell-based; details: hepatocytes; procedure, shortened: as §1
Hepatocyte [17] = experiment: Drug uptake in human hepatocyte at 50 uM after 24 hrs assessed as 1-((2R,3R,4R,5R)-3-fluoro-4-hydroxy-5-(hydroxymethyl)-3-methyl-tetrahydrofuran-2-yl)pyrimidine-2,4(1H,3H)-dione di phosphate level per 10^6 cells; assay type: ADME, cell-based; details: hepatocytes; procedure, shortened: as §2
Hepatocyte [18] = experiment: Drug uptake in human hepatocyte at 250 uM after 24 hrs assessed as 4-amino-1-((2R,3R,4R,5R)-3-fluoro-4-hydroxy-5-(hydroxymethyl)-3-methyl-tetrahydrofuran-2-yl)pyrimidin-2(1H)-one di phosphate level per 10^6 cells; assay type: ADME, cell-based; details: hepatocytes; procedure, shortened: as §2
Hepatocyte [19] = experiment: Drug uptake in human hepatocyte at 25 uM after 24 hrs assessed per 10^6 cells; assay type: ADME, cell-based; details: hepatocytes; procedure, shortened: as §2
Hepatocyte [20] = experiment: Drug uptake in human hepatocyte at 100 uM after 24 hrs assessed as 1-((2R,3R,4R,5R)-3-fluoro-4-hydroxy-5-(hydroxymethyl)-3-methyl-tetrahydrofuran-2-yl)pyrimidine-2,4(1H,3H)-dione di phosphate level per 10^6 cells; assay type: ADME, cell-based; details: hepatocytes; procedure, shortened: as §2
Hepatocyte [21] = experiment: Drug uptake in human hepatocyte at 2 uM after 6 hrs assessed as 1-((2R,3R,4R,5R)-3-fluoro-4-hydroxy-5-(hydroxymethyl)-3-methyl-tetrahydrofuran-2-yl)pyrimitrine-2,4(1H,3H)-trione tri phosphate level per 10^6 cells; assay type: ADME, cell-based; details: hepatocytes; procedure, shortened: as §1
Hepatocyte [22] = experiment: Drug uptake in human hepatocyte at 25 uM after 24 hrs assessed as 4-amino-1-((2R,3R,4R,5R)-3-fluoro-4-hydroxy-5-(hydroxymethyl)-3-methyl-tetrahydrofuran-2-yl)pyrimidin-2(1H)-one di phosphate level per 10^6 cells; assay type: ADME, cell-based; details: hepatocytes; procedure, shortened: as §2
Hepatocyte [23] = experiment: Drug uptake in human hepatocyte at 100 uM after 24 hrs assessed as 4-amino-1-((2R,3R,4R,5R)-3-fluoro-4-hydroxy-5-(hydroxymethyl)-3-methyl-tetrahydrofuran-2-yl)pyrimidin-2(1H)-one tri phosphate level per 10^6 cells; assay type: ADME, cell-based; details: hepatocytes; procedure, shortened: as §2
Hepatocyte [24] = experiment: Drug uptake in human hepatocyte at 2 uM after 72 hrs assessed as 4-amino-1-((2R,3R,4R,5R)-3-fluoro-4-hydroxy-5-(hydroxymethyl)-3-methyl-tetrahydrofuran-2-yl)pyrimitrin-2(1H)-one tri phosphate level per 10^6 cells; assay type: ADME, cell-based; details: hepatocytes; procedure, shortened: as §1
Hepatocyte [25] = experiment: Drug uptake in human hepatocyte at 250 uM after 24 hrs assessed per 10^6 cells; assay type: ADME, cell-based; details: hepatocytes; procedure, shortened: as §2
Hepatocyte [26] = experiment: Drug uptake in human hepatocyte at 2 uM after 48 hrs assessed as 1-((2R,3R,4R,5R)-3-fluoro-4-hydroxy-5-(hydroxymethyl)-3-methyl-tetrahydrofuran-2-yl)pyrimitrine-2,4(1H,3H)-trione tri phosphate level per 10^6 cells; assay type: ADME, cell-based; details: hepatocytes; procedure, shortened: as §1

C[C@@]1(F)[C@H](O)[C@@H](CO)O[C@H]1n1ccc(N)nc1=O
Drug uptake (Hepatocyte [1]): 1.3 pmol | Drug uptake (Hepatocyte [2]): 4.8 pmol | Drug uptake (Hepatocyte [3]): 1.3 pmol | Drug uptake (Hepatocyte [4]): 165.5 pmol | Drug uptake (Hepatocyte [5]): 9.5 pmol | Drug uptake (Hepatocyte [6]): 18.7 pmol | IC50 (Hepatitis C virus): 600 nM | Drug uptake (Hepatocyte [7]): 1.4 pmol | Drug uptake (Hepatocyte [8]): 36.4 pmol | Drug uptake (Hepatocyte [9]): 31.9 pmol | Drug uptake (Hepatocyte [10]): 0.3 pmol | Drug uptake (Hepatocyte [11]): 2.4 pmol | Drug uptake (Hepatocyte [12]): 1529.9 pmol | Drug uptake (Hepatocyte [13]): 71.2 pmol | Drug uptake (Hepatocyte [14]): 0.9 pmol | Drug uptake (Hepatocyte [15]): 8.2 pmol | Drug uptake (Hepatocyte [16]): 0.7 pmol | Drug uptake (Hepatocyte [17]): 20.3 pmol | Drug uptake (Hepatocyte [18]): 19.6 pmol | Drug uptake (Hepatocyte [19]): 439.1 pmol | Drug uptake (Hepatocyte [20]): 34.7 pmol | Drug uptake (Hepatocyte [21]): 0.3 pmol | Drug uptake (Hepatocyte [22]): 3.4 pmol | Drug uptake (Hepatocyte [23]): 34.3 pmol | Drug uptake (Hepatocyte [24]): 1 pmol | Drug uptake (Hepatocyte [25]): 3591.3 pmol | Drug uptake (Hepatocyte [26]): 2 pmol
